{"data": "Measured values collected from several papers", "note": "Lines come from different studies, so protocols differ."}
{"Compound": "Cc1cc(C)nc(Nc2ncc(C(=O)NCCc3c(C)[nH]c4ccccc34)cn2)c1", "assay": "metabolic stability", "system": "male human, hepatocytes", "setting": "1 µM", "quantity": "half-life", "value": "41 min"}
{"Compound": "CCC1(c2ccccc2)C(=O)NC(=O)NC1=O", "tested on": "HepG2", "assay": "cell growth or viability, ATP luminescence", "quantity": "CC50", "value": "> 1000 µM"}
{"Compound": "CCCCCCCCCCOc1cc2c(O)c(C(=O)OCC)cnc2cc1OCC", "tested on": "HepG2", "assay": "cell growth or viability", "setting": "72 h", "quantity": "IC50", "value": "> 100 µM"}
{"Compound": "COC(=O)[C@@H]1[C@@H](c2ccccc2)[C@]2(c3ccc(OC)cc3)Oc3cc(OC)cc(OC)c3[C@@]23N=C(C)N[C@@]13O", "tested on": "HepG2", "assay": "cell growth or viability, MTT", "setting": "48 h", "quantity": "CC50", "value": "0.0105 µM"}
{"Compound": "CN1CCCCC1Cn1cc(C(=O)c2cc([N+](=O)[O-])ccc2I)c2ccccc21 (racemic)", "system": "mouse, plasma", "setting": "intravenous, 25 mg/kg", "quantity": "MRT", "value": "54.7 min"}
{"Compound": "O=C1[O][Pt]2([NH][C@@H]3CCCC[C@H]3[NH]2)[O]C1=O (relative stereo)", "system": "cynomolgus monkey, plasma", "setting": "intravenous, 2 mg/kg", "quantity": "AUC(0-t)", "value": "9170 ng·h/mL"}
{"Compound": "O=C(c1ccc(-n2sc3ncccc3c2=O)cc1)N1CCOCC1", "assay": "metabolic stability", "system": "human, liver microsomes", "quantity": "half-life", "value": "> 120 min"}
{"Compound": "N=c1c2c(-c3ccccc3)c(-c3ccccc3)n(Cc3ccccc3)c2ncn1[C@H]1CC[C@H](O)CC1", "system": "male cynomolgus monkey, plasma", "setting": "oral, 1 mg/kg, single dose", "quantity": "AUC(0-inf)", "value": "27800 ng·h/mL"}
